We go through 10 molecules from PubChem BioAssay.

Activity calls are given as the source filed them.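 How the source made its calls, unless noted: active means fluorescence slope after compound addition differing from the mean of all tested samples at 99.7% confidence, mostly higher but some lower; inactive means the rest.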

Test [1] can be described thus: inhibitors of TNFa-induced NFkB p65 translocation, primary screen, imaging, HUVEC, MLSMR starter and 10KST1 sets (AID 438;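 active means inhibition above 20% together with a positive visual image hit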;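 further: compound added about 3h40 before a 20 min TNFalpha stimulation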;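 on inhibition: signal is the nuclear over cytoplasmic p65 intensity ratio per well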). The conditions noted are these: HUVEC TNFa-induced p65 nuclear translocation; cell count: measured here: nuclei count (cytotoxicity indicator), at 2.08 µM; inhibition: at 2 µM, stronger effect = higher value, 0% TNFa-plus-vehicle, 100% no-TNFa wells.
Test [2] in a line: reduction of polyQ htt aggregates in cells – imaging, exon1htt(103Q)mCFP cells, high-content imaging, primary screen (AID 483;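 active means visual image review flags a hit and inhibition of aggregation exceeds 20%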;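 further: compound exposure lasted 3 days before fixation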;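 on nuclei count: percent of the per-plate median nuclei count of sample wells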). The conditions noted are these: exon1htt(103Q)mCFP cell line, aggregate imaging, at 2 µM; inhibition of aggregation: stronger effect = higher value; nuclei count: measured here: cell count, toxicity.
Test [3] is described as follows: endothelial E-selectin expression blockers – imaging, HUVEC, immunofluorescence, MLSMR starter and 10KST1 sets, primary screen (AID 487;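 active means visually confirmed hit in the image check and inhibition above 20%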;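 on inhibition: signal is fraction of cell area covered by stained E-selectin grains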;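 on nuclei count: 100% = median nuclei count of all wells on the same plate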). The conditions noted are these: HUVEC TNFalpha-induced E-selectin immunofluorescence imaging, at 2 µM; inhibition: stronger effect = higher value; nuclei count: measured here: cell number, toxicity.
The target in test [4] is Voltage-gated potassium channel subunit beta-2 (Rattus norvegicus) (UniProt P62483). As to the kind of experiment: inhibitors of rat Kvbeta2 reductase activity – biochemical, NADPH fluorescence, primary screen (AID 622;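 active means fluorescence slope higher than the sample average by over 3 SD, cut at about -0.22 in these data, passing the limit was not always enough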;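 further: slope of raw intensity against log time taken from 70 to 1610 s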). To be noted: recombinant KvBeta, 4-cyanobenzaldehyde reduction, at 10 µM, stronger effect = higher value.
Test [5] has the same target. As to the kind of experiment: enhancers of rat Kvbeta2 NADPH turnover – biochemical, NADPH fluorescence, primary screen (AID 623;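 active means NADPH fluorescence slope more negative than the mean of all samples by about 3 SD, 99.7% confidence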;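 further: fluorescence intensity change per second fitted from 20 to 320 s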). To be noted: Recombinant KvBeta, NADPH fluorescence decrease slope, 10 min; at 10 µM; stronger effect = lower value.
Test [6] deals with Muscarinic acetylcholine receptor M4 (Homo sapiens) (UniProt P08173). The test can be described thus: M4-linked GIRK flux change, two-sided – cell-based, HEK293 M4/GIRK, thallium flux, BTC-AM, M4 allosteric agonist project, primary screen (AID 625).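 Further: thallium influx through GIRK channels coupled to M4 in HEK293 cells with BTC-AM dye.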 The conditions noted are these: at 10 µM, actives lie on both sides. In a few lines:
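Material: HEK293 cells with M4 receptor and GIRK channels; Times: cells overnight at 37 °C, BTC-AM loading 1 h, reads 2 min total; Technique: kinetic BTC-AM fluorescence sampled at 1 Hz, 10 s pre-addition baseline; Read-out basis: slope over 15–24 s of trace normalized to starting intensity; Controls: carbachol positive, DMSO negative.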

Test [7] is described as follows: blockers of RIG-like receptor reporter activation – cell-based, Sendai virus stimulus, luciferase, 10K MLSCN set, TLR/RLR signaling modifier project, primary screen (AID 602276;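 active means inhibition at or above 50% at 10 µM; inactive means inhibition below 50%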;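 further: firefly luciferase from ISG56 promoter only with Renilla not read in this screen; 0% = Sendai virus plus DMSO and 100% = medium plus DMSO without virus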). To be noted: HEK293 RL24 IRF3 luciferase reporter, at 10 µM, stronger effect = higher value. Background: In a reporter assay the amount or activity of a reporter protein is the signal.
A short description of test [8]: TLR3 IRF3 reporter activation blockers – cell-based, poly I:C stimulus, luciferase, 10K MLSCN set, primary screen (AID 602277;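 active means inhibition of the reporter signal at or above 50%; inactive means inhibition below 50%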). The conditions noted are these: HEK293-TLR3 RL24 IRF3 luciferase reporter, at 10 µM, stronger effect = higher value.

Chain of Voltage-gated potassium channel subunit beta-2 (Rattus norvegicus) (P62483 whole entry, looked up): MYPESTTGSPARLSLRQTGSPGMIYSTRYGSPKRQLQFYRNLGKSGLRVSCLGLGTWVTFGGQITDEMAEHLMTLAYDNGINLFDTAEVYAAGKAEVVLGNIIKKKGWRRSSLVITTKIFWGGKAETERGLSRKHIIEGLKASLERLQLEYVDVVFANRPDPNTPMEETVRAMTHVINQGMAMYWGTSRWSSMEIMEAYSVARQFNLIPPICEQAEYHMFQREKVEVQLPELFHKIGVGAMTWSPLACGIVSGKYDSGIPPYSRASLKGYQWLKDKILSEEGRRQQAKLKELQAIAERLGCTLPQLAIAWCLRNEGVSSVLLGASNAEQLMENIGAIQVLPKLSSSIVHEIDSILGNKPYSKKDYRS
Chain of Muscarinic acetylcholine receptor M4 (Homo sapiens) (P08173 whole entry, looked up): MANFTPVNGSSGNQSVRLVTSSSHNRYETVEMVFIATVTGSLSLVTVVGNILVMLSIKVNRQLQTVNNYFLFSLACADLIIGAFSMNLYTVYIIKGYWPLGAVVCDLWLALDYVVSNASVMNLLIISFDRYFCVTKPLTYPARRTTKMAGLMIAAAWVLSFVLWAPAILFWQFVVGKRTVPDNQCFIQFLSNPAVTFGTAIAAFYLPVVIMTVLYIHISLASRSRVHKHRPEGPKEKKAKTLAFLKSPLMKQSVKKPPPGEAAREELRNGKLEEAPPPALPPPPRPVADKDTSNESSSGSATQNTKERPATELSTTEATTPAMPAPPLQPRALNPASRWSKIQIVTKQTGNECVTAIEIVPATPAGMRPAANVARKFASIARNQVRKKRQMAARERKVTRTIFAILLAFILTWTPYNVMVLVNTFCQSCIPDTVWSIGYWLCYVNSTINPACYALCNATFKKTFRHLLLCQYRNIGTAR

The term inhibition denotes the relative decrease from the control value, in per cent. With `CCCCCCNS(=O)(=O)c1ccc(Cl)s1`, the cell count in test [1] was 579. The inhibition in test [1] is 9.2% (inactive); in test [3], -52.4% (inactive); in test [7], 19.6% (inactive); in test [8] it was 22.4% (inactive). Further, the inhibition of aggregation in test [2] is -1.2% (inactive). The values for the nuclei count in test [2] and in test [3] were 102% and 89.1%, respectively. For the same molecule, the fluorescence slope in test [4] was -0.492 (inactive); in test [6], 0.00433 (inactive). Besides, the NADPH fluorescence slope in test [5] is 0.000132 (inactive).

Regarding `O=c1oc2ccccc2n1CCn1c2ccccc2c2nc3ccccc3nc21`, the cell count in test [1] was 714. The inhibition in test [1] is -7.8% (inactive); in test [3], -9.3% (inactive); in test [7], -5.18% (inactive); in test [8], 9.99% (inactive). In test [2], the inhibition of aggregation was -10.6% (inactive). For the same molecule, the figures for the nuclei count in test [2] and in test [3] were 103% and 109%, respectively. Further, the figures for the fluorescence slope in test [4] and in test [6] were -0.273 (inactive) and 0.00487 (inactive), respectively. Further, the NADPH fluorescence slope in test [5] is -1.3e-05 (inactive).

As to `CCN1CCN(Cc2ccc(NC(=O)Nc3ccc(SC)cc3)cc2)CC1`, in test [1], the cell count is 268. Moreover, the inhibition in test [1] was -1.7% (inactive); in test [3], -52.1% (inactive); in test [7] it was -29.9% (inactive); in test [8], -81.3% (inactive). In test [2], the inhibition of aggregation was 16.3% (inactive). In addition, the nuclei count came to 97.3% in test [2] and 93.5% in test [3]. In addition, the results for the fluorescence slope in test [4] and in test [6] were -0.54 (inactive) and 0.00398 (inactive), respectively. The NADPH fluorescence slope in test [5] was -3.4e-05 (inactive).

Turning to `Cc1noc(C)c1C(=O)OCC(=O)Nc1ccccc1C(=O)NC(C)c1ccccc1` (stereo not given), the cell count in test [1] turned out to be 503. Moreover, the inhibition is 4.7% (inactive) in test [1], -72.6% (inactive) in test [3], 9.57% (inactive) in test [7] and 7.74% (inactive) in test [8]. In test [2], the inhibition of aggregation was -4% (inactive). Further, the nuclei count is 94.3% in test [2] and 106% in test [3]. The fluorescence slope in test [4] was -0.414 (inactive); in test [6], 0.00545 (inactive). In addition, the NADPH fluorescence slope in test [5] is -0.000106 (inactive).

With `COc1cccc(Oc2ccc(N)cc2)c1`, the cell count in test [1] came out at 716. In addition, the inhibition in test [1] is -0.6% (inactive); in test [3], -54.1% (inactive); in test [7], -0.294% (inactive); in test [8] it was -6.53% (inactive). In addition, the inhibition of aggregation in test [2] is 20.3% (inactive). Besides, the nuclei count in test [2] is 102%; in test [3], 97.5%. Moreover, the fluorescence slope in test [4] is -0.44 (inactive); in test [6], 0.00432 (inactive). Besides, the NADPH fluorescence slope in test [5] was -0.000235 (active).

As for `Nc1nc(SCCOc2ccccc2)n[nH]1`, the cell count in test [1] was found to be 256. Further, the inhibition in test [1] is -3% (inactive); in test [3] it was -41.8% (inactive); in test [7], 4.33% (inactive); in test [8], 3.33% (inactive). Moreover, the inhibition of aggregation in test [2] was 18.6% (inactive). Moreover, the nuclei count in test [2] amounted to 76.7%; in test [3], 105%. The fluorescence slope was -0.571 (inactive) in test [4] and 0.00618 (inactive) in test [6]. Besides, the NADPH fluorescence slope in test [5] is -1.8e-05 (inactive).

On to `COc1ccc(NC(=O)CCCN2C(=O)C3C4C=CC(C4)C3C2=O)c(OC)c1` (stereo not given), for which the cell count in test [1] is 554. For the same molecule, the inhibition was -1.8% (inactive) in test [1], 49.6% (inactive) in test [3], 9.13% (inactive) in test [7] and 20.8% (inactive) in test [8]. Besides, in test [2], the inhibition of aggregation was 5.1% (inactive). The nuclei count in test [2] was determined as 94.8%; in test [3], 62.2%. The fluorescence slope was -0.554 (inactive) in test [4] and 0.00549 (inactive) in test [6]. Also, in test [5], the NADPH fluorescence slope was -2.9e-05 (inactive).

For the molecule `c1ccc(Cn2nnnc2C(c2ccccn2)N2CCOCC2)cc1` (stereo not given), in test [1], the cell count stood at 485. The inhibition is 2.1% (inactive) in test [1], -85.1% (inactive) in test [3], -6.48% (inactive) in test [7] and 2.75% (inactive) in test [8]. Also, the inhibition of aggregation in test [2] was -13% (inactive). For the same molecule, the nuclei count was 81.4% in test [2] and 116% in test [3]. For the same molecule, the values for the fluorescence slope in test [4] and in test [6] were -0.577 (inactive) and 0.00747 (inactive), respectively. Also, the NADPH fluorescence slope in test [5] was -4.9e-05 (inactive).

Regarding `COc1ccc(OC(C)C(=O)N2CCN(c3ccccn3)CC2)cc1` (stereo not given), the cell count in test [1] came out at 395. In addition, the inhibition was 7.5% (inactive) in test [1], -90.1% (inactive) in test [3], 21.5% (inactive) in test [7] and 18% (inactive) in test [8]. Also, in test [2], the inhibition of aggregation is 3% (inactive). Further, the values for the nuclei count in test [2] and in test [3] were 103% and 115%, respectively. The fluorescence slope in test [4] was -0.447 (inactive); in test [6], 0.0048 (inactive). The NADPH fluorescence slope in test [5] is -3.5e-05 (inactive).

For `OCCN1CCN(CC(O)COc2ccc3ccccc3c2)CC1` (stereo not given), the cell count in test [1] was found to be 581. In addition, the inhibition in test [1] is -10.8% (inactive); in test [3], -51.6% (inactive); in test [7] it was 11.6% (inactive); in test [8], 15.2% (inactive). Further, the inhibition of aggregation in test [2] was 0.6% (inactive). Besides, the values for the nuclei count in test [2] and in test [3] were 101% and 106%, respectively. Further, the fluorescence slope in test [4] is -0.414 (inactive); in test [6], 0.00595 (inactive). In test [5], the NADPH fluorescence slope was -7.3e-05 (inactive).
